Data set [1] is described as follows: Cmax in mouse dermis at 0.1 umol/cm'2 administered topically. The data set is classed as ADME, tissue-based. Conditions: topical or ocular. Put shortly:
(§1)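 Mouse PK after one topical application of 0.1 μmol/cm², given as a 10 mM solution in PG/EtOH 3/7. Cmax is reported in μM for dermis and for plasma.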

A further data set has as its target T1, Caspase-6 (Homo sapiens, UniProt P55212).
T1 sequence (P55212 whole entry): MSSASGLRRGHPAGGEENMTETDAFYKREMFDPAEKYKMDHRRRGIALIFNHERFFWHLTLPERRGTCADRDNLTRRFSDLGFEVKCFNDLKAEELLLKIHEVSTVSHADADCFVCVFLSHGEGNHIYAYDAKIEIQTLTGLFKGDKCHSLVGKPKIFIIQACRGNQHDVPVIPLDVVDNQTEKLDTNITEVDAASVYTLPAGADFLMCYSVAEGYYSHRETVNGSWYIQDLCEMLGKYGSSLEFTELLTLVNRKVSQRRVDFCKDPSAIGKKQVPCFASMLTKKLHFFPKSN
Description: Inhibition of human recombinant caspase-6 using Ac-VEID-AMC as substrate at Km after 20 mins by fluorescence assay. Put shortly: (§2)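 Human recombinant caspases in pH 7.4 HEPES buffer (100 mM NaCl, 0.1% CHAPS, 1 mM EDTA, 10% glycerol, 10 mM DTT), each with its own AMC substrate at a final concentration equal to its Km. Compounds tested at 10 000–0.04 nM in 1% DMSO. Enzyme level is set to convert under 20% of substrate in 20 min, or 2 h depending on activity, at room temperature. AMC read at 340/450 nm; IC50 from a four-parameter logistic fit.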

A short description of data set [2]: Drug uptake in human dermis at 0.2 umol/cm'2 administered topically. In kind it is ADME, tissue-based. Conditions: topical_or_ocular, read-out: Drug uptake. Put shortly:
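Cryogenically preserved human skin explant given one topical application of 0.2 μmol/cm² from a 40 mM PG/EtOH 3/7 solution. Dermis concentration is reported in μM.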

The target in another data set is Caspase-8 (Homo sapiens, UniProt Q14790). Kind of data set: Inhibition of human recombinant caspase-8 using Ac-IETD-AMC as substrate at Km after 20 mins by fluorescence assay. An outline of the steps:
as §2

Data set [3] can be described thus: Cmax in mouse plasma at 0.1 umol/cm'2 administered topically. The note with it: topical or ocular. Put shortly:
as §1

Data set [4] can be described thus: Intrinsic clearance in human hepatocytes assessed per 10^6 cells. In kind it is ADME, cell-based, Hepatocyte. The note with it: read-out: CLH.
Data set [5] in a line: Phototoxicity in NHEK assessed as decrease in cell viability after 24 hrs in presence of UV light by neutral red uptake assay. Conditions: human. An outline of the steps:
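Keratinocyte neutral red uptake assay adapted from the OECD 432 3T3 NRU test. Cells are irradiated with a simulated daily UV dose of 6 J/cm², and viability is read after 24 h exposure to compound.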

In another data set the target is T2, Caspase-5 (Homo sapiens, UniProt P51878).
T2 sequence (P51878 whole entry): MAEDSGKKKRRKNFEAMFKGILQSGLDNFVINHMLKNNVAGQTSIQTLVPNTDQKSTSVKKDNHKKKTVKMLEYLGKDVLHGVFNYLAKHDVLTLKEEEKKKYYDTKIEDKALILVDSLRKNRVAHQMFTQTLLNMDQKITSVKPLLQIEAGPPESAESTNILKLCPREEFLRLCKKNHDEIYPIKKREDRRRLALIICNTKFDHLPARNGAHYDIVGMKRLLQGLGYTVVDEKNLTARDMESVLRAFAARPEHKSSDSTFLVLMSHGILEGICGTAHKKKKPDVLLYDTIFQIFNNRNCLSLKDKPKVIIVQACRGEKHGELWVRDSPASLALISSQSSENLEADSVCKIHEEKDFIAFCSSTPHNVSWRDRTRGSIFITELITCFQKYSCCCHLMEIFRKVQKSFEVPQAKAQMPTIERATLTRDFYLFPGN
Description: Inhibition of human recombinant caspase-5 using AC-WEHD-AMC as substrate at Km after 20 mins by fluorescence assay. An outline of the steps:
as §2

The target of data set [6] is T3, Caspase-1 (Homo sapiens, UniProt P29466).
T3 sequence (P29466 whole entry): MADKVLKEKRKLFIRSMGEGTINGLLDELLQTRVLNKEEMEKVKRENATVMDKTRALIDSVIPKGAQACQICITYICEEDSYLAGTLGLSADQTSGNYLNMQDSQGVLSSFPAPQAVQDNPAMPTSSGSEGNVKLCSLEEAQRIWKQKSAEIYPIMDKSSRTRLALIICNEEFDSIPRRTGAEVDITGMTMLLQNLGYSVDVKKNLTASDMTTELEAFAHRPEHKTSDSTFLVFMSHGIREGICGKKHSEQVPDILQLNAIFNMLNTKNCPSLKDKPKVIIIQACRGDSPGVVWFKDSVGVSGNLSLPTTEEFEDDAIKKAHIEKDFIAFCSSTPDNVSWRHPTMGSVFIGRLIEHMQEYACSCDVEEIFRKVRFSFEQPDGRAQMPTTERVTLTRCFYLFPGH
Description: Inhibition of caspase-1 in human monocyte-derived macrophages assessed as decrease in LPS-induced IL-1beta secretion after 24 hrs by sandwich immunoassay. Put shortly:
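Cryopreserved human peripheral blood monocytes are cultured 10 days at 37 °C in RPMI with 10% heat-inactivated FBS and 100 ng/mL GM-CSF to give M1 macrophages. Cells are then stimulated with LPS 10 µg/mL plus IFNγ 20 ng/mL and treated with compound serial dilutions (10000–0.04 nM, 0.1% DMSO).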

Data set [7] can be described thus: Lipophilicity, log D of the compound at pH 6.5 by chromatographic method. The data set is classed as physicochemical. The note with it: buffer. An outline of the steps: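 Chromatographic lipophilicity at pH 6.5, converted to ChromLogD = CHI × 0.0857 − 2.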
For the next data set, the target named is T4, Caspase-7 (Homo sapiens, UniProt P55210).
T4 sequence (P55210 whole entry): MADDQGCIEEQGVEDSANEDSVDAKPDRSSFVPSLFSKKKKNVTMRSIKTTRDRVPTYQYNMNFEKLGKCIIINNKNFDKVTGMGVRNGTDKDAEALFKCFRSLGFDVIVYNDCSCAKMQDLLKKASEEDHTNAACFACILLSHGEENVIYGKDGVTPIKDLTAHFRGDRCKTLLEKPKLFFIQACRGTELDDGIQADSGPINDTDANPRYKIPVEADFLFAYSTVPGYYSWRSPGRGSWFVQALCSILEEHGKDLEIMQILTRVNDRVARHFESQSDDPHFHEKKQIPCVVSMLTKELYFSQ
Kind of data set: Inhibition of human recombinant caspase-7 using Ac-DEVD-AMC as substrate at Km after 20 mins by fluorescence assay. An outline of the steps: as §2

Data set [8] has as its target T3, Caspase-1. Description: Inhibition of caspase-1 in human THP1 cells assessed as decrease in LPS-induced IL-1beta secretion after overnight incubation by sandwich immunoassay. The data set is classed as cell-based.
Data set [9] in a line: Chemical stability in 96% ethanol assessed as parent compound recovery at 23 degC after 3 months. The data set is classed as physicochemical. Conditions: read-out: Drug recovery. An outline of the steps: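 Compounds bearing the aspartyl aldehyde warhead are held in 96% ethanol at 23 °C and assayed as percent of parent compound recovered. Readings taken after 4 weeks are projected to 12 weeks with best-fit kinetic-order equations. Tautomers and potential stereoisomers are counted as parent.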

Data set [10] addresses T3, Caspase-1. Description: Inhibition of human recombinant caspase-1 using AC-WEHD-AMC as substrate at Km after 20 mins by fluorescence assay. The note with it: read-out: IC50.
A further data set addresses T5, Caspase-3 (Homo sapiens, UniProt P42574).
T5 sequence (P42574 whole entry): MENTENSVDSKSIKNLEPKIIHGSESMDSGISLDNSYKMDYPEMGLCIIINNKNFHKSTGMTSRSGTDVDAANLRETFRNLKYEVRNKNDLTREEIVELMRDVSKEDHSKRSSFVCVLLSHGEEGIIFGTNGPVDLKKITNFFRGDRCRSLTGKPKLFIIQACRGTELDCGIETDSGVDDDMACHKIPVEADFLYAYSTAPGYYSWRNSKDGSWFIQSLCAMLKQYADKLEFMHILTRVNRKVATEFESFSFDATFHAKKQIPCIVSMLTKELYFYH
Description: Inhibition of human recombinant caspase-3 using Ac-DEVD-AMC as substrate at Km after 20 mins by fluorescence assay. Put shortly:
as §2

From ChEMBL document CHEMBL4177758, “Rational Drug Design of Topically Administered Caspase 1 Inhibitors for the Treatment of Inflammatory Acne” (J Med Chem, 2018) come the findings set out here.

SMILES strings stand for the structures. pIC50: −log10 of the molar value.

Sequence of Caspase-8 (Q14790 217-374 limits assumed): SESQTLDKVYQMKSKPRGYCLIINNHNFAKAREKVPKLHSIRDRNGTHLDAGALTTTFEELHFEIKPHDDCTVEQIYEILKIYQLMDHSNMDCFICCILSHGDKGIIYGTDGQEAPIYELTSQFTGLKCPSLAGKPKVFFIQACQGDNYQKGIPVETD
Sequence of Caspase-8 (Q14790 385-479 limits assumed): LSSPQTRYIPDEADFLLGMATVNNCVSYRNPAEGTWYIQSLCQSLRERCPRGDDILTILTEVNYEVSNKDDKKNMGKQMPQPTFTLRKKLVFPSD

As a reminder, the Cmax is the highest concentration seen after dosing. A word on the pIC50: it is the IC50 on a negative log10 scale, so that one unit is a factor of ten. Usually chromatographic logD stands for lipophilicity estimated from chromatographic retention. With `Cc1cc(Nc2ccc3ccccc3c2)ccc1C(=O)Nc1cn(C(C)C)c(=O)n(C2(C(=O)N[C@H]3CC(=O)OC3O)CC2)c1=O` (stereo not given in full), the Cmax in data set [1] was 4.2 µM; in data set [3] it was 0.0013 µM. In addition, the pIC50 on Caspase-6 was < 5.00; on Caspase-8, < 5.00; at Caspase-5, 5.53; at Caspase-1 [6], 6.80; at Caspase-7, < 5.00; on Caspase-1 [8] it was 7.42. The pIC50 at Caspase-1 [10] is 8.01; at Caspase-3, < 5.00. In addition, the concentration in data set [2] is 4.5 µM. Also, the hepatocyte CLint in data set [4] turned out to be 9.8 µL/min/1e6 cells. Moreover, in data set [5], the Activity result was “Non-Toxic”. Also, the chromatographic logD in data set [7] came to 3.7. Also, the remaining at 2191.5 h in data set [9] came to 100%.
